The target in one series is Cytochrome P450 3A4 (Homo sapiens, UniProt P08684). The experiment in a line: Inhibition of CYP3A4 in human liver microsomes using midazolam as substrate after 4 mins by LC-MS analysis. (Liver microsomes are vesicles of endoplasmic reticulum, rich in cytochrome P450 enzymes.)
The test system of series [1] is Aorta. The experiment in a line: Vasorelaxant activity in potassium depolarized guinea pig aorta assessed as relaxation of calcium-induced contraction at 10^-6 M after 30 mins. Format: functional, tissue-based. To be noted: Cavia porcellus. A digest of the protocol:
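Guinea pig aortic strips depolarized with K+ (80 mM). Calcium-induced contraction measured; inhibition expressed as percent change from control, n = 3−5.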

Series [2] concerns Aorta. As to the kind of experiment: Inhibition of diltiazem-induced vasorelaxant activity in potassium depolarized guinea pig aorta assessed as relaxation of calcium-induced contraction at 10^-6 M preincubated for 30 mins followed by diltiazem addition. Format: functional, tissue-based. To be noted: Cavia porcellus. The essentials: (§1)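 K+-depolarized (80 mM) guinea pig aortic strips contracted with calcium. Compound at 1 μM added 30 min before diltiazem, verapamil or nifedipine. Response expressed as percent change from control. Data given as mean ±, Student's t test.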

The subject of series [3] is Left cardiac atrium. As to the kind of experiment: Negative inotropic activity in potassium depolarized guinea pig left atrium assessed as reduction in developed tension at 10^-8 M preincubated for 30 mins followed by 0.5 uM nifedipine addition. Format: functional, Cavia porcellus. Set-up: scale not given: the % may be the effect or the level left.
In series [4] the test system is Left cardiac atrium. The experiment in a line: Negative inotropic activity in potassium depolarized guinea pig left atrium assessed as reduction in developed tension at 10^-8 M preincubated for 30 mins followed by 10^-6 M verapamil addition. Format: functional, Cavia porcellus. Set-up: scale not given: the % may be the effect or the level left.
Series [5] deals with Left cardiac atrium. As to the kind of experiment: Negative inotropic activity in potassium depolarized guinea pig left atrium assessed as EC50 for nifedipine at 10^-8 M preincubated for 30 mins followed by nifedipine addition. Format: functional. The conditions noted are these: Cavia porcellus. A digest of the protocol: (§2)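 Guinea pig left atria driven at 1 Hz. Pretreated with compound at 0.01 μM, added 30 min before diltiazem, verapamil or nifedipine. Blocker concentration−response curves analysed by probit (Litchfield and Wilcoxon), n = 6−7. Data given as mean ±, Student's t test.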

Series [6] has as its system Left cardiac atrium. As to the kind of experiment: Negative inotropic activity in potassium depolarized guinea pig left atrium assessed as EC50 for verapamil at 10^-8 M preincubated for 30 mins followed by verapamil addition. Format: functional. The conditions noted are these: Cavia porcellus. A digest of the protocol: as §2
Series [7] has as its system Left cardiac atrium. As to the kind of experiment: Negative inotropic activity in potassium depolarized guinea pig left atrium assessed as EC50 for diltiazem at 10^-8 M preincubated for 30 mins followed by diltiazem addition. Format: functional. The conditions noted are these: Cavia porcellus. A digest of the protocol:
as §2

For series [8], the system named is Aorta. The experiment in a line: Vasorelaxant activity in potassium depolarized guinea pig aorta assessed as inhibition of calcium-induced contraction at 10^-8 M preincubated for 30 mins followed by 0.5 uM nifedipine addition. Format: functional, Cavia porcellus. More on the design: scale not given: the % may be the effect or the level left.
Series [9] deals with Aorta. The experiment in a line: Vasorelaxant activity in potassium depolarized guinea pig aorta assessed as inhibition of calcium-induced contraction at 10^-8 M preincubated for 30 mins followed by 5 uM verapamil addition. Format: functional, Cavia porcellus. More on the design: scale not given: the % may be the effect or the level left.
For series [10], the system named is Aorta. As to the kind of experiment: Vasorelaxant activity in potassium depolarized guinea pig aorta assessed as inhibition of calcium-induced contraction at 10^-6 M preincubated for 30 mins followed by 10^-5 M verapamil addition. More on the design: scale not given: the % may be the effect or the level left. Format: functional, Cavia porcellus. A digest of the protocol: as §1

In series [11] the test system is Aorta. The experiment in a line: Vasorelaxant activity in potassium depolarized guinea pig aorta assessed as inhibition of calcium-induced contraction at 10^-6 M preincubated for 30 mins followed by 50 uM diltiazem addition. Format: functional, Cavia porcellus. More on the design: scale not given: the % may be the effect or the level left. A digest of the protocol: as §1

In the next series the test system is Liver microsome. The experiment in a line: Stability in human liver microsomes at 1 uM after 2 to 60 mins by LC-MS analysis in absence of NADPH.
The next series deals with Cytochrome P450 2C9 (Homo sapiens, UniProt P11712). The experiment in a line: Inhibition of CYP2C9 in human liver microsomes using tolbutamide as substrate after 20 mins by LC-MS analysis.
Series [12] concerns Left cardiac atrium. As to the kind of experiment: Negative inotropic activity against potassium depolarized guinea pig left atrium assessed as decrease in diltiazem EC50 at 10^-8 M preincubated for 30 mins followed by diltiazem addition relative to control. Format: functional, Cavia porcellus. The essentials:
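Isolated guinea pig left atria, electrically driven at 1 Hz. The pretreatment agent (0.01 μM) was added to the bath 30 min before the L-type calcium channel blocker. Blocker concentration–response curves were then run to obtain the negative inotropic EC50, which was compared with the EC50 for the blocker alone. Data were compared by Student's t test.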

Calls of active or inactive are those of the source. No cut-off for these calls is given here.

Cytochrome P450 3A4, sequence (P08684 whole entry): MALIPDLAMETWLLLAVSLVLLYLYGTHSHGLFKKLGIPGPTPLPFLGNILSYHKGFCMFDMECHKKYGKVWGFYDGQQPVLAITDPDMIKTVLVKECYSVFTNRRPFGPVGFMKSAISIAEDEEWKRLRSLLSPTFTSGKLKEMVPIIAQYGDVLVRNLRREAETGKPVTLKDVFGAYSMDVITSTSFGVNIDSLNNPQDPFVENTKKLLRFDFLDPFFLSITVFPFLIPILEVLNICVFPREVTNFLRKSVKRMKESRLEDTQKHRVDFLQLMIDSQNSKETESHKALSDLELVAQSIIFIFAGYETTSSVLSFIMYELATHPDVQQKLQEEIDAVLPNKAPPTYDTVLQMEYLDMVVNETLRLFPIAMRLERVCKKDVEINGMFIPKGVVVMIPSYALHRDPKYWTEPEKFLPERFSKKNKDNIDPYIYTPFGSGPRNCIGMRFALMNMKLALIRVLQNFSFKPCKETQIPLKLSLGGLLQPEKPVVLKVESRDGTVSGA
Cytochrome P450 2C9, sequence (P11712 whole entry): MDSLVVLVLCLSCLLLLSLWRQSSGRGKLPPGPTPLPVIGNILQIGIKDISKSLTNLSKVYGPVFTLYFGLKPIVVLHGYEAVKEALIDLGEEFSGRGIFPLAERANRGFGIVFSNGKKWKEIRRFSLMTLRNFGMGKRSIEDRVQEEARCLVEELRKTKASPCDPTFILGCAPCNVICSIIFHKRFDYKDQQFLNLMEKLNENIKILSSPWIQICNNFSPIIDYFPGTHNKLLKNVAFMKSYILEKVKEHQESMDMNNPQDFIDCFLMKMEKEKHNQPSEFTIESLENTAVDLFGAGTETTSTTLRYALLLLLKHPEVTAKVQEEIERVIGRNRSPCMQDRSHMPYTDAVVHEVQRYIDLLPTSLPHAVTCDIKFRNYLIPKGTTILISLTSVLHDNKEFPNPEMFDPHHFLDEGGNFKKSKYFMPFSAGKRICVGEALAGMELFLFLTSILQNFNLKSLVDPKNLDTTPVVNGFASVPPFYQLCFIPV

Turning to `CCOC1(c2ccc(Br)cc2)SC=C(C)n2c1noc2=O` (stereo not given), the values for the IC50 against Cytochrome P450 3A4 and on Cytochrome P450 2C9 were above 20 µM and 18.4 µM, respectively. Also, the inhibition entry in the series with Aorta [1] was “inactive”. In addition, the inhibition entry in the series on Aorta [2] was “Active”. The Activity is listed as 94% in the series with Left cardiac atrium [3]; 95% in the series on Left cardiac atrium [4]; 10% in the series on Aorta [8]; 20% in the series with Aorta [9]; 36% in the series on Aorta [10]; 18% with Aorta [11]. The EC50 in the series on Left cardiac atrium [5] was found to be 22 nM; in the series on Left cardiac atrium [6], 50 nM; in the series with Left cardiac atrium [7], 270 nM. Further, the Stability entry in the series on Liver microsome is reported as “Stable”. Besides, the “fold change (FC)” value in the series on Left cardiac atrium [12] stood at 3.3.

A word on the IC50: it is the concentration at which inhibition is half-maximal. As a reminder, the EC50 is the concentration giving half of the maximal effect.

The values are drawn from ChEMBL document CHEMBL3817843, “Understanding Oxadiazolothiazinone Biological Properties: Negative Inotropic Activity versus Cytochrome P450-Mediated Metabolism” (J Med Chem, 2016).
